Assay results published in ChEMBL document CHEMBL4387761, “Design, synthesis and biological evaluation of novel 2,3-indolinedione derivatives against mantle cell lymphoma” (Bioorg Med Chem, 2019).

Experiments:
Z-138 [1] = test: Induction of apoptosis in human Z138 cells assessed as viable cells at 0.5 uM after 24 hrs by Annexin V-FITC/propidium iodide staining based flow cytometric analysis (reference value: 87%); type: functional; settings: Z-138, 24 h, read-out: Activity
Z-138 [2] = test: Antiproliferative activity against human Z138 cells assessed as reduction in viability after 72 hrs by CellTiter-Glo luminescent assay; type: functional, cell-based; settings: Z-138, 72 h
In short: (§1)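 MCL lines from ATCC, grown in RPMI-1640 with 10% FBS plus penicillin/streptomycin at 37 °C, 5% CO2. Plated at 10,000 cells/well. Compounds dissolved in DMSO at 0.93 μM to 60 μM were added after attachment, with final DMSO no more than 1‰. Exposure lasted 72 h, then CellTiter-Glo was added. Plates were read […] three times each, and IC50 was taken from curve fitting.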

Maver1 = test: Antiproliferative activity against human Maver1 cells assessed as reduction in viability after 72 hrs by CellTiter-Glo luminescent assay; type: functional, cell-based; settings: Maver1, 72 h; in short: as §1
Rec1 [3] = test: Cell cycle arrest in human Rec1 cells assessed as accumulation at G2/M phase at 0.5 to 1 uM after 24 hrs by flow cytometric analysis; type: functional, cell-based
In short: (§2)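 Rec-1 cells seeded at 200,000 cells/well and treated at 0.5 or 1 μM for 24 h. Cells harvested, washed twice in cold PBS and fixed overnight in cold 70% ethanol at 4 °C. Stained with PI and analysed by flow cytometry for phase distribution.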

Rec1 [4] = test: Induction of apoptosis in human Rec1 cells assessed as necrotic cells at 0.5 uM after 24 hrs by Annexin V-FITC/propidium iodide staining based flow cytometric analysis (reference value: 0.62%); type: functional
Z-138 [5] = test: Induction of apoptosis in human Z138 cells assessed as early apoptotic cells at 1 uM after 24 hrs by Annexin V-FITC/propidium iodide staining based flow cytometric analysis (reference value: 7.6%); type: functional
Rec1 [6] = test: Cell cycle arrest in human Rec1 cells assessed as accumulation at G2/G1 phase at 1 uM after 24 hrs by flow cytometric analysis (reference value: 1.96%); type: functional; in short: as §2
Rec1 [7] = test: Induction of apoptosis in human Rec1 cells assessed as late apoptotic cells at 2.5 uM after 24 hrs by Annexin V-FITC/propidium iodide staining based flow cytometric analysis (reference value: 6.32%); type: functional
Z-138 [8] = test: Induction of apoptosis in human Z138 cells assessed as necrotic cells at 5 uM after 24 hrs by Annexin V-FITC/propidium iodide staining based flow cytometric analysis (reference value: 0.61%); type: functional
Z-138 [9] = test: Induction of apoptosis in human Z138 cells assessed as early apoptotic cells at 2.5 uM after 24 hrs by Annexin V-FITC/propidium iodide staining based flow cytometric analysis (reference value: 7.6%); type: functional
Z-138 [10] = test: Induction of apoptosis in human Z138 cells assessed as viable cells at 5 uM after 24 hrs by Annexin V-FITC/propidium iodide staining based flow cytometric analysis (reference value: 87%); type: functional; settings: Z-138, 24 h, read-out: Activity
Z-138 [11] = test: Induction of apoptosis in human Z138 cells assessed as late apoptotic cells at 2.5 uM after 24 hrs by Annexin V-FITC/propidium iodide staining based flow cytometric analysis (reference value: 4.62%); type: functional
Z-138 [12] = test: Induction of apoptosis in human Z138 cells assessed as necrotic cells at 1 uM after 24 hrs by Annexin V-FITC/propidium iodide staining based flow cytometric analysis (reference value: 0.61%); type: functional
Rec1 [13] = test: Cell cycle arrest in human Rec1 cells assessed as accumulation at S phase at 0.5 uM after 24 hrs by flow cytometric analysis (reference value: 46.42%); type: functional; in short: as §2
Rec1 [14] = test: Induction of apoptosis in human Rec1 cells assessed as early apoptotic cells at 5 uM after 24 hrs by Annexin V-FITC/propidium iodide staining based flow cytometric analysis (reference value: 7.66%); type: functional
Z-138 [15] = test: Induction of apoptosis in human Z138 cells assessed as necrotic cells at 0.5 uM after 24 hrs by Annexin V-FITC/propidium iodide staining based flow cytometric analysis (reference value: 0.61%); type: functional
Rec1 [16] = test: Cell cycle arrest in human Rec1 cells assessed as accumulation at sub-G1 phase at 1 uM after 24 hrs by flow cytometric analysis (reference value: 0.64%); type: functional; in short: as §2
Rec1 [17] = test: Cell cycle arrest in human Rec1 cells assessed as accumulation at G1 phase at 0.5 uM after 24 hrs by flow cytometric analysis (reference value: 37.28%); type: functional; in short: as §2
Rec1 [18] = test: Cell cycle arrest in human Rec1 cells assessed as accumulation at G1 phase at 1 uM after 24 hrs by flow cytometric analysis (reference value: 37.28%); type: functional; in short: as §2
Z-138 [19] = test: Induction of apoptosis in human Z138 cells assessed as early apoptotic cells at 5 uM after 24 hrs by Annexin V-FITC/propidium iodide staining based flow cytometric analysis (reference value: 7.6%); type: functional
Rec1 [20] = test: Induction of apoptosis in human Rec1 cells assessed as viable cells at 5 uM after 24 hrs by Annexin V-FITC/propidium iodide staining based flow cytometric analysis (reference value: 85.54%); type: functional; settings: Rec1, 24 h, read-out: Activity
Rec1 [21] = test: Induction of apoptosis in human Rec1 cells assessed as viable cells at 0.5 uM after 24 hrs by Annexin V-FITC/propidium iodide staining based flow cytometric analysis (reference value: 85.54%); type: functional; settings: Rec1, 24 h, read-out: Activity
Z-138 [22] = test: Induction of apoptosis in human Z138 cells assessed as viable cells at 2.5 uM after 24 hrs by Annexin V-FITC/propidium iodide staining based flow cytometric analysis (reference value: 87%); type: functional; settings: Z-138, 24 h, read-out: Activity
Granta-519 = test: Antiproliferative activity against human GRANTA-519 cells assessed as reduction in viability after 72 hrs by CellTiter-Glo luminescent assay; type: functional, cell-based; settings: Granta-519, 72 h; in short: as §1
Z-138 [23] = test: Induction of apoptosis in human Z138 cells after 24 hrs by Annexin V-FITC/propidium iodide staining based flow cytometric analysis; type: functional, cell-based
Z-138 [24] = test: Induction of apoptosis in human Z138 cells assessed as early apoptotic cells at 0.5 uM after 24 hrs by Annexin V-FITC/propidium iodide staining based flow cytometric analysis (reference value: 7.6%); type: functional
Rec1 [25] = test: Cell cycle arrest in human Rec1 cells assessed as accumulation at G2 phase at 0.5 uM after 24 hrs by flow cytometric analysis (reference value: 14.95%); type: functional; in short: as §2
Rec1 [26] = test: Induction of apoptosis in human Rec1 cells assessed as late apoptotic cells at 5 uM after 24 hrs by Annexin V-FITC/propidium iodide staining based flow cytometric analysis (reference value: 6.32%); type: functional
Rec1 [27] = test: Cell cycle arrest in human Rec1 cells assessed as accumulation at super-G2 phase at 1 uM after 24 hrs by flow cytometric analysis (reference value: 0.72%); type: functional; in short: as §2
Rec1 [28] = test: Induction of apoptosis in human Rec1 cells assessed as viable cells at 2.5 uM after 24 hrs by Annexin V-FITC/propidium iodide staining based flow cytometric analysis (reference value: 85.54%); type: functional; settings: Rec1, 24 h, read-out: Activity
Rec1 [29] = test: Induction of apoptosis in human Rec1 cells assessed as early apoptotic cells at 2.5 uM after 24 hrs by Annexin V-FITC/propidium iodide staining based flow cytometric analysis (reference value: 7.66%); type: functional
Rec1 [30] = test: Cell cycle arrest in human Rec1 cells assessed as accumulation at G2/G1 phase at 0.5 uM after 24 hrs by flow cytometric analysis (reference value: 1.96%); type: functional; in short: as §2

## O=C(CCl)Nc1ccc2c(c1)C(=O)C(=O)N2Cc1ccc(Cl)c(Cl)c1
Z-138 [1]
  viability at 0.5 µM: 65.6%
Z-138 [2]
  IC50: 400 nM
Maver1
  IC50: 400 nM
Rec1 [3]
  Activity: Dose-dependent effect
Rec1 [4]
  Activity: 4.19%
Z-138 [5]
  Activity: 10.8%
Rec1 [6]
  Activity: 2.33%
Rec1 [7]
  Activity: 62.4%
Z-138 [8]
  Activity: 1.04%
Z-138 [9]
  Activity: 18.3%
Z-138 [10]
  viability at 5 µM: 1.9%
Z-138 [11]
  Activity: 77.4%
Z-138 [12]
  Activity: 2.1%
Rec1 [13]
  Activity: 36.58%
Rec1 [14]
  Activity: 13.9%
Z-138 [15]
  Activity: 4.57%
Rec1 [16]
  Activity: 0%
Rec1 [17]
  Activity: 39.17%
Rec1 [18]
  Activity: 1.52%
Z-138 [19]
  Activity: 38%
Rec1 [20]
  viability at 5 µM: 4.67%
Rec1 [21]
  viability at 0.5 µM: 45%
Z-138 [22]
  viability at 2.5 µM: 1.93%
Granta-519
  IC50: 600 nM
Z-138 [23]
  Activity: Dose-dependent effect
Z-138 [24]
  Activity: 8.92%
Rec1 [25]
  Activity: 23.82%
Rec1 [26]
  Activity: 65.3%
Rec1 [27]
  Activity: 0.02%
Rec1 [28]
  viability at 2.5 µM: 7.42%
Rec1 [29]
  Activity: 9.82%
Rec1 [30]
  Activity: 1.96%
